Hits are enriched below; roughly 5.1% of the tested compounds scored in any of these assays.
APP 5'UTR act: APP 5'UTR luciferase reporter activation; SH-SY5Y APP 5'UTR luciferase reporter, luminescence; zero percent = DMSO vehicle wells; activation, % at 2 µM; 190,000 compounds, 1% hits;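 active = activation above a set limit, based on mean plus 3 SD of controls, cut at about 140% in these data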
STAT1 activator: STAT1 signaling activation. activation (% of control), % at 5.5 µM. 200,000 compounds, 2.6% hits. NIH 3T3 STAT1-luciferase reporter, IFN-gamma, luminescence; 100% = IFN-gamma alone, no compound;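 active = activation above the screen-wide mean activation plus 3 SD, cut at about 130% in these data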
NF-kB neuron act: raises NF-kB expression in human neuronal cells | fold change at 12.5 µM | AID 1239 | 190,000 compounds, 1.6% hits | NF-kB reporter expression; hits give high values; in the data active = fold change above about 3.3
STAT3 blocker: STAT3 signaling inhibition; U3A cells, IL-6 STAT3-luciferase reporter, luminescence; host cell line lacks STAT1; inhibition, % at 5.5 µM; 190,000 compounds, 0.89% hits;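 active = inhibition above the mean inhibition across all screened compounds plus 3 SD, cut at about 44% in these data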
STAT3 act: activators of IL-6 induced STAT3 signaling; U3A cells, IL-6 STAT3-luciferase reporter, luminescence; 100% = signal with IL-6 EC80 alone; activation (% of control), % at 5.6 µM; 190,000 compounds, 0.91% hits; AID 871;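 active = activation above the screen-wide mean of compound activation plus 3 SD, cut at about 130% in these data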
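Test system: STAT3-luciferase reporter U3A cells; Detection: reporter luminescence signal; Times: 1 h compound pre-exposure, 6 h IL-6 stimulation, 37 °C; Benchmarks: IL-6-only high control; Also added: IL-6 stimulus at 33 ng/mL final.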
STAT1 blocker: reduces IFN-gamma driven STAT1 reporter signal; NIH 3T3 STAT1-luciferase reporter, luminescence; inhibition, % at 5.5 µM; 200,000 compounds, 0.35% hits; AID 920;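 active = inhibition above a set limit, the mean inhibition across all tested compounds plus 3 SD, cut at about 34% in these data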
A number is an active result; – = inactive; · = no result given.

SMILES	APP 5'UTR act	STAT1 activator	NF-kB neuron act	STAT3 blocker	STAT3 act	STAT1 blocker
COCCN(CCOC)c1ncnc2c1cnn2-c1ccc(Cl)cc1	–	–	–	–	–	–
c1ccc2oc(-c3csc(NCC4CCCO4)n3)cc2c1 (stereo not given)	169	148	9.1	–	–	–
Cc1c(NC(=O)/C(C#N)=C/c2cccs2)c(=O)n(-c2ccccc2)n1C	–	–	–	–	–	–
Cc1cc(C)n(CCN(C)c2nc3nonc3nc2NC2CC2)n1	–	–	–	–	–	–
NC(=O)C[n+]1cccc2ccccc21	–	–	–	–	–	–
CCSc1nc(N)nc(-c2cccs2)c1C#N	·	–	–	–	–	–
Cc1ccc(-c2c3c(nc4sc(C(N)=O)c(N)c24)CCC3)cc1	–	–	–	–	–	–
N#Cc1cc2c(nc1Cl)CCCC2	–	–	–	–	–	–
COc1ccc(/C=N/n2c(-c3cccs3)n[nH]c2=S)cc1	–	–	5.2	–	–	–
COc1cccc(/C=C/C(=O)OCC(=O)N2c3ccccc3NC(=O)C2(C)C)c1	–	–	–	–	–	–
CN1C=CC(=C2C(=O)c3ccccc3C2=O)C=C1	–	–	3.6	–	–	–
COc1cc(SC)ccc1C(=O)Nc1ccc(Cl)cn1	148	–	–	100	–	80
Cc1ccc(C2=NN=C(NC(=O)C(F)(F)F)SC2)cc1	–	–	4.28	–	–	–
CC(C)Oc1cc(O)c2c(=O)c(-c3ccc(O)cc3)coc2c1	164	–	9	–	–	–
Cc1ccc(OCC(=O)c2cc(C)n(Cc3cccs3)c2C)c([N+](=O)[O-])n1	–	–	–	51.7	–	42.6
CCN(CC)S(=O)(=O)c1cc(C(=O)NC2CCCCC2)ccc1C	–	129	–	–	–	–
O=c1[nH]cc(C(F)(F)F)cc1NS(=O)(=O)c1ccccc1[N+](=O)[O-]	–	–	–	–	–	–
CC(C)Cn1c(-c2ccc(Br)cc2)c[nH]c1=S	–	–	–	–	–	–
CCCC(=O)Nc1ccc(NC(=O)c2ccco2)c(OC)c1	–	–	–	–	–	–
COc1ccc(-c2cc(=Nc3c(C)n(C)n(-c4ccccc4)c3=O)c3ccccc3o2)cc1	–	142	–	–	–	–
Cc1cc2nc(-c3ccc(SCC(=O)Nc4ccc(S(=O)(=O)NC5CC5)cc4)nc3)[nH]c2cc1C	–	147	5.9	–	–	–
O=C(Nc1nnc(-c2ccccc2F)s1)C1CCCO1 (stereo not given)	–	141	–	–	–	–
O=C(CSc1ncnc2ccccc12)c1ccc2c(c1)OCCO2	–	–	–	–	–	–
CCNC(=O)NC(=O)CN(C)c1ccccc1	–	–	–	–	–	–
Cc1ccc(C)c(CSCC(=O)NCc2cccs2)c1	–	–	–	–	–	–
SMILES	APP 5'UTR act	STAT1 activator	NF-kB neuron act	STAT3 blocker	STAT3 act	STAT1 blocker
CC(CCc1ccccc1)NC(=O)C(=O)Nc1ccccc1 (stereo not given)	–	139.5	–	–	–	–
Cc1ccc(-n2c(SCC(=O)NCC3CCCO3)nc3n[nH]c(C)c3c2=N)cc1Cl (stereo not given)	–	–	–	45	–	–
C=CCOc1ccccc1CNc1cccc(F)c1	–	–	–	–	–	–
Nc1ccc2oc(C3CCCCC3)nc2c1	–	131.8	–	–	–	–
Cn1c(CC(=O)Nc2ccccc2)c(Sc2ccccc2)c2ccccc21	–	–	–	–	134.9	–
N#CC1=C2Sc3ccccc3N2CCCC1=O	–	–	–	–	–	–
O=C(NC1CCCCC1)N1CCc2ccccc21	–	129.4	–	–	–	–
CCC(=O)Nc1cccc(-c2cc3ccccc3oc2=O)c1	–	134	–	–	–	–
C=CCOC(=O)Nc1snnc1C	–	–	–	–	–	–
CC(C)(C)CC(=O)Nc1nnc(-c2cccs2)s1	–	140	–	–	–	–
CCC(=O)N1CCN(c2ccc(NC(=O)c3ccc([N+](=O)[O-])o3)cc2)CC1	–	129.3	–	–	–	–
CC(C)CC(=O)Nc1ccc(-c2nc3ccccc3c(=O)[nH]2)cc1	184	140	–	–	–	–
CC1CCN(C(=O)C2CC(c3ccc(F)cc3)=NO2)CC1 (stereo not given)	–	129.3	–	–	–	–
CN(CCO)c1cc(N2CCN(C(=O)c3ccco3)CC2)c2nonc2c1[N+](=O)[O-]	–	–	–	–	–	–
Cc1ccc2nc(NC(=O)C3CCCN3C(=O)OC(C)(C)C)sc2c1 (stereo not given)	–	–	–	–	–	–
Cc1ccc(N2NC(C)(c3cccs3)NC2=S)cc1 (stereo not given)	–	–	3.33	–	–	–
N#C/C(=C\c1ccc([N+](=O)[O-])cc1)c1ccccn1	–	132	–	–	–	–
O=C(NCC1CCCO1)c1cc(-c2ccc(Cl)cc2Cl)on1 (stereo not given)	–	–	3.4	–	–	–
Cc1cc(C)cc(CC(Cc2nc3ccccc3[nH]2)c2nc3ccccc3[nH]2)c1 (stereo not given)	–	–	–	–	–	–
NC(=O)c1sc2nc3c(c(-c4ccco4)c2c1N)CCC3	–	–	–	–	–	–
O=C(CN1CCN(c2ccccc2O)CC1)NC(=O)NCc1ccco1	–	–	–	–	–	–
COc1ccc(N2C(=O)c3ccccc3NC23CCCCC3)cc1	–	135	–	–	–	–
O=C(/C=C\c1ccc2c(c1)OCO2)Nc1c2c(nn1-c1ccc(Cl)cc1)CSC2	–	–	–	–	–	–
O=C(c1cccc(F)c1)N1CCN(Cc2c[nH]c3ccccc23)CC1	–	–	–	–	168	–
CCO[C@H]1OC(C(=O)Nc2ccccc2)=C[C@@H](C)[C@@H]1CCCO	–	–	–	·	·	–
SMILES	APP 5'UTR act	STAT1 activator	NF-kB neuron act	STAT3 blocker	STAT3 act	STAT1 blocker
COc1ccc(-c2cn3cccc(C)c3n2)cc1F	–	145	6.1	–	–	–
Cc1ccc(C(=O)Nc2nc3ccc(S(C)(=O)=O)cc3s2)o1	–	–	–	–	–	–
CC1(C)CC(=O)c2sc(NC(=O)C(C)(C)C)nc2C1	–	–	–	–	–	–
CC(C)Oc1ccc(NC(=O)Oc2ccccc2)cc1	–	130	–	–	–	–
Cc1cccc(-c2cc3nc4c(c(N5CCOCC5)n3n2)CCCC4)c1	183.2	–	–	–	–	–
COc1ccc(NC(=O)C2CCCO2)cc1 (stereo not given)	–	–	–	–	–	–
CCOc1cc(C2c3c(n[nH]c3C)C(=O)N2c2ccc(C)cc2)ccc1O (stereo not given)	–	–	–	–	–	–
CC(C)c1ccc(/C=N/NC(=O)c2ccccc2Cl)cc1	–	139	–	–	–	–
O=C(Nc1ncc(Cc2cccc(Cl)c2)s1)c1cccs1	–	–	–	–	–	–
CCC(=O)N/N=c1/sc2ccccc2n1C	–	–	–	–	–	–
O=C(N/N=C/c1ccccn1)c1cccs1	–	132	–	–	–	–
